Experimental data reported in ChEMBL document CHEMBL1143716, “Analysis of crucial structural requirements of 2-substituted pyrimido[4,5-b][1,5]oxazocines as NK(1) receptor antagonist by axially chiral derivatives” (Bioorg Med Chem, 2007).

These compounds were tested against Substance-P receptor (Cavia porcellus) (UniProt P30547) (assay: Antagonist activity at guinea pig NK1 receptor assessed as effect on ileum contractions).
Assay type: functional, tissue-based
Method in brief: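 Guinea pig ileum in organ bath with Tyrode's solution, 32 °C, gassed 95% O2/5% CO2, resting tension 1 g, 20 min equilibration. Pretreated 10 min with at least three concentrations of test compound in DMSO, then cumulative substance P concentration-response curve versus substance P control curve. KB by Schild method; means, n = 3–5.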

Sequence of Substance-P receptor (Cavia porcellus) (P30547 whole entry): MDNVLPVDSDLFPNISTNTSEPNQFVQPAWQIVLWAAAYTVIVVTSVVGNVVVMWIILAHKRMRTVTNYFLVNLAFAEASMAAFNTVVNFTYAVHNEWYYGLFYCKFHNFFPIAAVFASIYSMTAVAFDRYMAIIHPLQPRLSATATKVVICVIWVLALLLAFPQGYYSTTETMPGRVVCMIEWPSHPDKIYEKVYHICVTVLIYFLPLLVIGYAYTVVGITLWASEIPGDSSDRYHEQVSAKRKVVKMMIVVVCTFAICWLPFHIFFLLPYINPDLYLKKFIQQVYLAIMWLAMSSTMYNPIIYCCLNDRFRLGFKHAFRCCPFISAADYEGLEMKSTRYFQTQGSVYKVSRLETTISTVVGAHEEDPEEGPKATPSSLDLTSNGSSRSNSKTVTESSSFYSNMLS

Row | SMILES | Kb [nM]
1 | CC(=O)N1CCN(c2nc3c(c(-c4ccccc4C)n2)C(=O)N(Cc2cc(C(F)(F)F)cc(C(F)(F)F)c2)C[C@@H](C)CO3)CC1 | 0.345
2 | CC(=O)N1C(C)CN(c2nc3c(c(-c4ccccc4C)n2)C(=O)N(Cc2cc(C(F)(F)F)cc(C(F)(F)F)c2)CCCO3)CC1C (configuration not stated) | 0.679
3 | CC(=O)N1C(C)CN(c2nc3c(c(-c4ccccc4C)n2)C(=O)N(Cc2cc(C(F)(F)F)cc(C(F)(F)F)c2)C[C@H](C)CO3)CC1C (some centres not stated) | 0.217
4 | Cc1ccccc1-c1ncnc2c1C(=O)N(Cc1cc(C(F)(F)F)cc(C(F)(F)F)c1)C[C@@H](C)CO2 | 162
5 | Cc1ccccc1-c1ncnc2c1C(=O)N(Cc1cc(C(F)(F)F)cc(C(F)(F)F)c1)C[C@H](C)CO2 | 12.6
6 | CC(=O)N1CCN(c2nc3c(c(-c4ccccc4C)n2)C(=O)N(Cc2cc(C(F)(F)F)cc(C(F)(F)F)c2)CCCO3)CC1 | 0.105
7 | Cc1ccccc1-c1nc(N(C)C)nc2c1C(=O)N(Cc1cc(C(F)(F)F)cc(C(F)(F)F)c1)C[C@H](C)CO2 | 0.427
8 | Cc1ccccc1-c1nc(N(C)C)nc2c1C(=O)N(Cc1cc(C(F)(F)F)cc(C(F)(F)F)c1)C[C@@H](C)CO2 | 52.9
9 | Cc1ccccc1-c1ncnc2c1C(=O)N(Cc1cc(C(F)(F)F)cc(C(F)(F)F)c1)CCCO2 | 11.6
10 | Cc1ccccc1-c1nc(N(C)C)nc2c1C(=O)N(Cc1cc(C(F)(F)F)cc(C(F)(F)F)c1)CCCO2 | 0.679
11 | CC(=O)N1C(C)CN(c2nc3c(c(-c4ccccc4C)n2)C(=O)N(Cc2cc(C(F)(F)F)cc(C(F)(F)F)c2)C[C@@H](C)CO3)CC1C (some centres not stated) | 0.545
12 | CC(=O)N1CCN(c2nc3c(c(-c4ccccc4C)n2)C(=O)N(Cc2cc(C(F)(F)F)cc(C(F)(F)F)c2)C[C@H](C)CO3)CC1 | 0.139
